From ChEMBL document CHEMBL5120823, “Feature-Based Molecular Networking Discovery of Bromopyrrole Alkaloids from the Marine Sponge Agelas dispar” (J Nat Prod, 2022)
Converted amounts (≈) assume the structure as drawn.

How the values were obtained:
Escherichia coli [1] = assay: Antibacterial activity against Escherichia coli ATCC 25922 incubated for 24 hrs by broth microdilution method; assay type: functional
In short: (§1)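 CLSI-based broth microdilution. Pure bacterial suspensions were set to 0.5 McFarland (about (1−2) × 10^8 CFU/mL) and diluted to a final inoculum of about 5 × 10^5 CFU/mL. Compounds were tested in 2-fold dilutions from 100 to 0.78 μM and incubated at 35 °C for 24 h. MIC was read as the lowest concentration with no growth visible to the unaided eye.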

Escherichia coli [2] = assay: Antibacterial activity against ESBL-producing Escherichia coli ATCC 35218 incubated for 24 hrs by broth microdilution method; assay type: functional; in short: as §1
Klebsiella pneumoniae [3] = assay: Antibacterial activity against Klebsiella pneumoniae ATCC 700603 incubated for 24 hrs by broth microdilution method; assay type: functional; in short: as §1
Klebsiella pneumoniae [4] = assay: Antibacterial activity against carbapenem-resistant Klebsiella pneumoniae id-146/19 incubated for 24 hrs by broth microdilution method; assay type: functional
In short: (§2)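 CLSI-based broth microdilution. Pure bacterial suspensions adjusted to 0.5 McFarland (about (1−2) × 10^8 CFU/mL), then diluted to a final inoculum of about 5 × 10^5 CFU/mL (5 × 10^4 CFU/well). Compounds were tested in 2-fold dilutions from 100 to 0.78 μM. Plates incubated 24 h at 35 °C. MIC was the lowest concentration with complete growth inhibition by unaided eye, reported in μM.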

Acinetobacter baumannii [5] = assay: Antibacterial activity against Acinetobacter baumannii ATCC 19606 incubated for 24 hrs by broth microdilution method; assay type: functional; in short: as §1
Acinetobacter baumannii [6] = assay: Antibacterial activity against carbapenem-resistant Acinetobacter baumannii id-261/16 incubated for 24 hrs by broth microdilution method; assay type: functional; in short: as §2
Pseudomonas aeruginosa [7] = assay: Antibacterial activity against Pseudomonas aeruginosa ATCC 27853 incubated for 24 hrs by broth microdilution method; assay type: functional; in short: as §1
Pseudomonas aeruginosa [8] = assay: Antibacterial activity against carbapenem-resistant Pseudomonas aeruginosa S-6065/06 incubated for 24 hrs by broth microdilution method; assay type: functional; in short: as §2
Enterococcus faecalis [9] = assay: Antibacterial activity against Enterococcus faecalis ATCC 29212 incubated for 24 hrs by broth microdilution method; assay type: functional; in short: as §1
Enterococcus faecalis [10] = assay: Antibacterial activity against vancomycin resistant Enterococcus faecalis ATCC 51299 incubated for 24 hrs by broth microdilution method; assay type: functional; in short: as §2
Staphylococcus aureus [11] = assay: Antibacterial activity against Staphylococcus aureus ATCC 25923 incubated for 24 hrs by broth microdilution method; assay type: functional; in short: as §2
Staphylococcus aureus [12] = assay: Antibacterial activity against oxacillin-resistant Staphylococcus aureus ATCC 33591 incubated for 24 hrs by broth microdilution method; assay type: functional; in short: as §2
[13] = Hemolytic activity against BALB/c mouse erythrocyte at 100 uM measured after 2 hrs relative to control; assay type: toxicity, cell-based; conditions: erythrocytes, read-out: Activity
In short: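 BALB/c mouse erythrocytes, as a 3% suspension in 1× PBS, were exposed to compound at 100 to 6.25 μM for 2 h at 24 °C. Hemolysis was read as supernatant optical density at 570 nm. Distilled water gave maximum hemolysis, and untreated erythrocytes served as the negative control.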

OVCAR3 (Homo sapiens) = assay: Cytotoxicity against human OVCAR3 cells assessed as inhibition of cell viability at 50 uM incubated for 72 hrs by MTT assay relative to control

Structure (SMILES)	MIC (Escherichia coli [1]) [µM]	MIC (Escherichia coli [2]) [µM]	MIC (Klebsiella pneumoniae [3]) [µM]	MIC (Klebsiella pneumoniae [4]) [µM]	MIC (Acinetobacter baumannii [5]) [µM]	MIC (Acinetobacter baumannii [6]) [µM]	MIC (Pseudomonas aeruginosa [7]) [µM]	MIC (Pseudomonas aeruginosa [8]) [µM]	MIC (Enterococcus faecalis [9]) [µM]	MIC (Enterococcus faecalis [10]) [µM]	MIC (Staphylococcus aureus [11]) [µM]	MIC (Staphylococcus aureus [12]) [µM]	hemolysis at 2 h, 100 µM [13] [%]	Activity (OVCAR3 (Homo sapiens)) [%]
Nc1nc([C@@H]2c3[nH]c(N)nc3C[C@H](CNC(=O)c3cc(Br)c[nH]3)[C@H]2CNC(=O)c2cc(Br)c[nH]2)c[nH]1	100 (≈ 62 µg/mL)	100 (≈ 62 µg/mL)	> 100	> 100	> 100	> 100	50 (≈ 31 µg/mL)	> 100	> 100	> 100	> 100	> 100	2.3	50
Nc1nc([C@@H]2c3nc(N)[nH]c3C[C@H](CNC(=O)c3cc(Br)c(Br)[nH]3)[C@H]2CNC(=O)c2cc(Br)c(Br)[nH]2)c[nH]1	12.5 (≈ 9.73 µg/mL)	12.5 (≈ 9.73 µg/mL)	12.5 (≈ 9.73 µg/mL)	25 (≈ 19.5 µg/mL)	100 (≈ 77.8 µg/mL)	100 (≈ 77.8 µg/mL)	25 (≈ 19.5 µg/mL)	25 (≈ 19.5 µg/mL)	6.2 (≈ 4.82 µg/mL)	6.2 (≈ 4.82 µg/mL)	6.2 (≈ 4.82 µg/mL)	6.2 (≈ 4.82 µg/mL)	0.7	
Nc1nc([C@@H]2c3[nH]c(N)nc3C[C@H](CNC(=O)c3cc(Br)c[nH]3)[C@H]2CNC(=O)c2cc(Br)c(Br)[nH]2)c[nH]1 [BROMOAGELIFERIN]	12.5 (≈ 8.74 µg/mL)	25 (≈ 17.5 µg/mL)	> 100	> 100	> 100	100 (≈ 69.9 µg/mL)	12.5 (≈ 8.74 µg/mL)	50 (≈ 35 µg/mL)	> 100	> 100	12.5 (≈ 8.74 µg/mL)	12.5 (≈ 8.74 µg/mL)	1.5	
